The text below walks through data of ChEMBL document CHEMBL1275574, “Lysine-enriched cecropin-mellitin antimicrobial peptides with enhanced selectivity” (Antimicrob Agents Chemother, 2008).

Values after ≈ are worked out from the molar mass of the structure shown. Peptide text beside a SMILES is read from it.

The test system of series [1] is Staphylococcus aureus. The experiment in a line: Antimicrobial activity against Staphylococcus aureus BBA-41. It is filed as functional. An outline of the steps: (§1)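 MICs were determined by standard methods on the gram-negative strains and on S. aureus strains 6538p (methicillin-sensitive) and BBA-41 (methicillin-resistant). Peptides had acetylated N termini and amidated C termini, and were purified by RP-HPLC. Reported as the range of values seen in at least three independent experiments.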

The subject of series [2] is J774.A1. In words: Cytotoxicity against mouse […] cell assessed as survival rate. It is filed as functional. Set-up: concentration or dose not given beside the values. An outline of the steps: (§2)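 Cultured murine macrophages were exposed to peptide at a final concentration of 30 μM or 10 μM, depending on the peptide. Viability was read by MTT conversion to formazan. Results are percent survival versus buffer-treated controls, as mean and standard error of the mean of at least three independent experiments.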

Series [3] deals with Staphylococcus epidermidis. In words: Antimicrobial activity against Staphylococcus epidermidis. It is filed as functional.
The subject of a further series is Pseudomonas aeruginosa. In words: Antimicrobial activity against Pseudomonas aeruginosa PAO1. It is filed as functional. A digest of the protocol:
as §1

The nature of series [4]: Selectivity index, Ratio of MIC for Pseudomonas aeruginosa PAO1 to fraction of human erythrocyte hemolysis at 64 uM. It is filed as functional.
In series [5] the test system is RAW264.7. The experiment in a line: Cytotoxicity against mouse RAW264.7 cell assessed as survival rate. It is filed as functional. Set-up: concentration or dose not given beside the values. An outline of the steps:
as §2

Series [6] can be described thus: Selectivity index, Ratio of MIC for Escherichia coli BL21 to fraction of human erythrocyte hemolysis at 64 uM. It is filed as functional.
A short description of series [7]: Selectivity index, Ratio of MIC for Staphylococcus aureus 6538p to fraction of human erythrocyte hemolysis at 64 uM. It is filed as functional.
The subject of a further series is Escherichia coli. The experiment in a line: Antimicrobial activity against Escherichia coli BL21. It is filed as functional. A digest of the protocol:
as §1

For series [8], the system named is Staphylococcus aureus. In words: Antimicrobial activity against Staphylococcus aureus 6538p. It is filed as functional. A digest of the protocol:
as §1

The nature of series [9]: Selectivity index, Ratio of MIC for Staphylococcus epidermidis to fraction of human erythrocyte hemolysis at 64 uM. It is filed as functional.
For another series, the species on record is Homo sapiens. In words: Hemolysis of human erythrocyte at 64 uM. It is filed as ADME. An outline of the steps:
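Peptide (64 μM) was incubated with a 1% suspension of fresh human erythrocytes at 37°C for 1 h. Released hemoglobin was measured and expressed relative to cells lysed with 1% Triton X-100. Values are means of multiple independent experiments.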

The subject of series [10] is RAW264.7. In words: Cytotoxicity against mouse RAW264.7 cell assessed as survival rate at 10 uM. It is filed as functional. An outline of the steps:
as §2

Series [11] relates to J774.A1. The experiment in a line: Cytotoxicity against mouse […] cell assessed as survival rate at 10 uM. It is filed as functional. A digest of the protocol:
as §2

A word on the MIC: it is the least concentration at which growth counts as inhibited. With `CC[C@H](C)[C@H](NC(=O)[C@H](CCCCN)NC(=O)[C@H](CCCCN)NC(=O)[C@H](Cc1ccccc1)NC(=O)[C@H](CCCCN)NC(=O)[C@H](CCCCN)NC(=O)[C@H](Cc1c[nH]c2ccccc12)NC(=O)[C@H](CCCCN)NC(C)=O)C(=O)NCC(=O)N[C@@H](C)C(=O)N[C@H](C(=O)N[C@@H](CC(C)C)C(=O)N[C@@H](CCCCN)C(=O)N[C@@H](CCCCN)C(=O)N[C@@H](CC(C)C)C(N)=O)C(C)C` (Ac-KWKKFKKIGAVLKKL-NH2), the MIC is more than 16 µM against Staphylococcus aureus [1]; 0.5 µM (≈ 0.928 µg/mL) in [3]; 1 µM (≈ 1.86 µg/mL) against Pseudomonas aeruginosa; 1 µM (≈ 1.86 µg/mL) against Escherichia coli; more than 16 µM against Staphylococcus aureus [8]. Also, the results for the Activity in the series on J774.A1 [2] and in the series on RAW264.7 [5] were 94% and 104%, respectively. Further, the “Selectivity Index” value in series [4] is recorded as 8.3; in series [6], 16.7; in series [7], less than 0.5; in series [9], 68. Besides, in the series filed under Homo sapiens, the Hemolysis was found to be 3%.
As for `CC[C@H](C)[C@H](NC(=O)[C@H](CCCCN)NC(=O)[C@H](CCCCN)NC(=O)[C@H](Cc1ccccc1)NC(=O)[C@H](CCCCN)NC(=O)[C@H](CCCCN)NC(=O)[C@H](Cc1c[nH]c2ccccc12)NC(=O)[C@H](CCCCN)NC(C)=O)C(=O)NCC(=O)N[C@@H](C)C(=O)N[C@H](C(=O)N[C@@H](CC(C)C)C(=O)N[C@@H](CCCCN)C(=O)N[C@H](C(=O)N[C@@H](CC(C)C)C(N)=O)C(C)C)C(C)C` (Ac-KWKKFKKIGAVLKVL-NH2), the minimal inhibitory concentration (MIC) in the series on Staphylococcus aureus [1] was more than 16 µM; in series [3], 0.5 µM (≈ 0.914 µg/mL); against Pseudomonas aeruginosa, 0.5 µM (≈ 0.914 µg/mL); against Escherichia coli it was 0.25 µM (≈ 0.457 µg/mL); in the series with Staphylococcus aureus [8] it was 16 µM (≈ 29.2 µg/mL). In addition, the Activity in the series on J774.A1 [2] was 81%; in the series on RAW264.7 [5] it was 73%. The “Selectivity Index” value in [4] came out at 4.8; in [6], 9.5; in series [7], 0.3; in series [9], 9.5. Further, the Hemolysis in the series listed under Homo sapiens amounted to 21%.
On to `CC[C@H](C)[C@H](NC(=O)[C@H](CCCCN)NC(=O)[C@H](CCCCN)NC(=O)[C@H](Cc1ccccc1)NC(=O)[C@H](CCCCN)NC(=O)[C@H](CCCCN)NC(=O)[C@H](Cc1c[nH]c2ccccc12)NC(=O)[C@H](CCCCN)NC(C)=O)C(=O)NCC(=O)N[C@@H](CCCCN)C(=O)N[C@H](C(=O)N[C@@H](CC(C)C)C(=O)N[C@@H](CCCCN)C(=O)N[C@H](C(=O)N[C@@H](CC(C)C)C(N)=O)C(C)C)C(C)C` (Ac-KWKKFKKIGKVLKVL-NH2), for which the MIC in the series on Staphylococcus aureus [1] was more than 16 µM; in [3], 0.25 µM (≈ 0.471 µg/mL); in the series on Pseudomonas aeruginosa, 0.5 µM (≈ 0.942 µg/mL); against Escherichia coli, 0.5 µM (≈ 0.942 µg/mL); against Staphylococcus aureus [8] it was 16 µM (≈ 30.2 µg/mL). In addition, the figures for the Activity in the series on J774.A1 [2] and with RAW264.7 [5] were 88% and 86%, respectively. In addition, the “Selectivity Index” value in series [4] was found to be 11; in series [6] it was 22; in series [7] it was 0.7; in series [9], 44. Moreover, the Hemolysis in the series filed under Homo sapiens is 9%.
As to `CC[C@H](C)[C@H](NC(=O)[C@H](CCCCN)NC(=O)[C@H](CCCCN)NC(=O)[C@H](Cc1ccccc1)NC(=O)[C@H](CC(C)C)NC(=O)[C@H](CCCCN)NC(=O)[C@H](Cc1c[nH]c2ccccc12)NC(=O)[C@H](CCCCN)NC(C)=O)C(=O)NCC(=O)N[C@@H](C)C(=O)N[C@H](C(=O)N[C@@H](CC(C)C)C(=O)N[C@@H](CCCCN)C(=O)N[C@@H](CCCCN)C(=O)N[C@@H](CC(C)C)C(N)=O)C(C)C` (Ac-KWKLFKKIGAVLKKL-NH2), the MIC with Staphylococcus aureus [1] worked out at 8 µM (≈ 14.7 µg/mL); in series [3], 0.25 µM (≈ 0.46 µg/mL); with Pseudomonas aeruginosa, 2 µM (≈ 3.68 µg/mL); against Escherichia coli, 1 µM (≈ 1.84 µg/mL); with Staphylococcus aureus [8], 4 µM (≈ 7.37 µg/mL). Moreover, the figures for the Activity with J774.A1 [2] and in the series on RAW264.7 [5] were 74% and 88%, respectively. Also, the “Selectivity Index” value is listed as 6.25 in [4], 6.25 in series [6], 3 in series [7] and 48 in series [9]. Besides, the Hemolysis in the series filed under Homo sapiens was 4%.
`CC[C@H](C)[C@H](NC(=O)[C@H](CCCCN)NC(=O)[C@H](CCCCN)NC(=O)[C@H](Cc1ccccc1)NC(=O)[C@H](CC(C)C)NC(=O)[C@H](CCCCN)NC(=O)[C@H](Cc1c[nH]c2ccccc12)NC(=O)[C@H](CCCCN)NC(C)=O)C(=O)NCC(=O)N[C@@H](C)C(=O)N[C@H](C(=O)N[C@@H](CC(C)C)C(=O)N[C@@H](CCCCN)C(=O)N[C@H](C(=O)N[C@@H](CC(C)C)C(N)=O)C(C)C)C(C)C` (Ac-KWKLFKKIGAVLKVL-NH2): the MIC came to 1 µM (≈ 1.81 µg/mL) against Staphylococcus aureus [1]; 0.5 µM (≈ 0.906 µg/mL) in [3]; 2 µM (≈ 3.62 µg/mL) against Pseudomonas aeruginosa; 0.5 µM (≈ 0.906 µg/mL) against Escherichia coli; 0.5 µM (≈ 0.906 µg/mL) against Staphylococcus aureus [8]. The “Selectivity Index” value in series [4] was found to be 0.56; in [6] it was 2.2; in series [7], 1.1; in [9], 2.2. Also, the Activity with RAW264.7 [10] is 21%; with J774.A1 [11], 16%. In the series listed under Homo sapiens, this molecule came in with a Hemolysis of 45%.
Turning to `CC[C@H](C)[C@H](NC(=O)[C@H](CCCCN)NC(=O)[C@H](CCCCN)NC(=O)[C@H](Cc1ccccc1)NC(=O)[C@H](CC(C)C)NC(=O)[C@H](CCCCN)NC(=O)[C@H](Cc1c[nH]c2ccccc12)NC(=O)[C@H](CCCCN)NC(C)=O)C(=O)NCC(=O)N[C@@H](CCCCN)C(=O)N[C@H](C(=O)N[C@@H](CC(C)C)C(=O)N[C@@H](CCCCN)C(=O)N[C@@H](CCCCN)C(=O)N[C@@H](CC(C)C)C(N)=O)C(C)C` (Ac-KWKLFKKIGKVLKKL-NH2), the MIC against Staphylococcus aureus [1] stood at 16 µM (≈ 30.4 µg/mL); in series [3] it was 0.25 µM (≈ 0.475 µg/mL); with Pseudomonas aeruginosa, 1 µM (≈ 1.9 µg/mL); against Escherichia coli it was 1 µM (≈ 1.9 µg/mL); in the series with Staphylococcus aureus [8] it was 4 µM (≈ 7.59 µg/mL). Besides, the Activity is on record as 45% with J774.A1 [2] and 57% in the series with RAW264.7 [5]. Further, the “Selectivity Index” value in series [4] is listed as 6.25; in [6], 12.5; in series [7], 1.5; in [9] it was 50. In the series filed under Homo sapiens, this molecule gave a Hemolysis of 8%.
As to `CC[C@H](C)[C@H](NC(=O)[C@H](CCCCN)NC(=O)[C@H](CCCCN)NC(=O)[C@H](Cc1ccccc1)NC(=O)[C@H](CC(C)C)NC(=O)[C@H](CCCCN)NC(=O)[C@H](Cc1c[nH]c2ccccc12)NC(=O)[C@H](CCCCN)NC(C)=O)C(=O)NCC(=O)N[C@@H](CCCCN)C(=O)N[C@H](C(=O)N[C@@H](CC(C)C)C(=O)N[C@@H](CCCCN)C(=O)N[C@H](C(=O)N[C@@H](CC(C)C)C(N)=O)C(C)C)C(C)C` (Ac-KWKLFKKIGKVLKVL-NH2), the MIC was found to be 4 µM (≈ 7.48 µg/mL) in the series on Staphylococcus aureus [1]; 0.5 µM (≈ 0.935 µg/mL) in series [3]; 1 µM (≈ 1.87 µg/mL) against Pseudomonas aeruginosa; 0.5 µM (≈ 0.935 µg/mL) with Escherichia coli; 1 µM (≈ 1.87 µg/mL) in the series with Staphylococcus aureus [8]. Moreover, the results for the Activity in the series with J774.A1 [2] and in the series on RAW264.7 [5] were 43% and 56%, respectively. The “Selectivity Index” value in series [4] is given as 0.4; in [6], 1.5; in series [7], 0.8; in series [9], 3. The same molecule registered a Hemolysis in the series filed under Homo sapiens of 67%.
